Reference: EPA's CvTdb concentration-time database

Assays:
Rat [1] = experiment: concentration in kidney after dosing; settings: 3 h; dosed: Perfluorohexane-1-sulphonic acid – potassium salt; 16 mg/kg; oral; Female; F344
Rat [2] = experiment: concentration in brain after dosing; settings: 12 h; dosed: Perfluorohexane-1-sulphonic acid – potassium salt; 16 mg/kg; oral; Female; Harlan Sprague Dawley
Rat [3] = experiment: concentration in liver after dosing; settings: 1200 h; dosed: Perfluorohexane-1-sulphonic acid – potassium salt; 16 mg/kg; oral; Male; Harlan Sprague Dawley
Rat [4] = experiment: concentration in liver after dosing; settings: 3 h; dosed: Perfluorohexane-1-sulphonic acid – potassium salt; 16 mg/kg; oral; Female; Harlan Sprague Dawley
Rat [5] = experiment: concentration in liver after dosing; settings: 1200 h; dosed: Perfluorohexane-1-sulphonic acid – potassium salt; 16 mg/kg; oral; Male; Harlan Sprague Dawley; remark: listed apart in the source
Rat [6] = experiment: concentration in kidney after dosing; settings: 192 h; dosed: Perfluorohexane-1-sulphonic acid – potassium salt; 16 mg/kg; oral; Female; F344
Rat [7] = experiment: concentration in plasma after dosing; settings: 2 h; dosed: Pyridine; 5 mg/kg; iv; Male; F344
Rat [8] = experiment: concentration in plasma after dosing; settings: 5 min; dosed: Pyridine; 10 mg/kg; iv; Male; F344
Rat [9] = experiment: concentration in plasma after dosing; settings: 0.25 h; dosed: Pyridine; 10 mg/kg; iv; Male; F344
Hamster [10] = experiment: concentration in plasma after dosing; settings: dosed: 2,4-Dichlorophenoxyacetic acid, 2.0 mg/kg, oral, Male, Syrian Golden
Method in brief: (§1)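 Sampling and analytical methods are those of each source and frequently went unreported. The concentration-versus-time and amount-versus-time points were compiled from published in vivo toxicokinetic studies and two structured collections. Most were digitised from plot screenshots with WebPlotDigitizer, with others copied from tables, in the reported units.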

Hamster [11] = experiment: concentration in plasma after dosing; settings: dosed: 2,4-Dichlorophenoxyacetic acid, 8.0 mg/kg, oral, Male, Syrian Golden
Method in brief: as §1

human = experiment: concentration in urine after dosing; settings: dosed: trichloroethylene, inhalation, duration: 2 hr - 20 min
Method in brief: as §1

dog = experiment: concentration in urine after dosing; settings: dosed: trichloroethylene, 100 ppm, inhalation, duration: 6 hr, male, beagle
Method in brief: as §1

Rat [12] = experiment: concentration in plasma after dosing; settings: dosed: Methyleugenol, 37 mg/kg, iv, Male, F344
Rat [13] = experiment: concentration in plasma after dosing; settings: dosed: Methyleugenol, 37 mg/kg, oral, Male, F344/N
Rat [14] = experiment: concentration in plasma after dosing; settings: 6 h; dosed: 2-Hydroxy-4-methoxybenzophenone; 500 mg/kg; oral; Male; F344
Mouse [15] = experiment: concentration in plasma after dosing; settings: 10 min; dosed: 2-Hydroxy-4-methoxybenzophenone; 250 mg/kg; oral; Female; B6C3F1
Mouse [16] = experiment: concentration in plasma after dosing; settings: 0.25 h; dosed: 2-Hydroxy-4-methoxybenzophenone; 50 mg/kg; iv; Male; B6C3F1
Mouse [17] = experiment: concentration in plasma after dosing; settings: 2 h; dosed: 2-Hydroxy-4-methoxybenzophenone; 250 mg/kg; oral; Female; B6C3F1
Mouse [18] = experiment: concentration in plasma after dosing; settings: 3 h; dosed: 2-Hydroxy-4-methoxybenzophenone; 250 mg/kg; oral; Female; B6C3F1
Rat [19] = experiment: concentration in plasma after dosing; settings: dosed: 2-Hydroxy-4-methoxybenzophenone, 100 mg/kg, oral, Female, F344
Rat [20] = experiment: concentration in plasma after dosing; settings: 0.25 h; dosed: 2-Hydroxy-4-methoxybenzophenone; 500 mg/kg; oral; Male; F344
Mouse [21] = experiment: concentration in plasma after dosing; settings: 2.5 min; dosed: 2-Hydroxy-4-methoxybenzophenone; 250 mg/kg; oral; Male; B6C3F1
Rat [22] = experiment: concentration in plasma after dosing; settings: 3 h; dosed: alpha-Thujone; 25 mg/kg; oral; Male; Harlan Sprague Dawley
Rat [23] = experiment: concentration in plasma after dosing; settings: 5 min; dosed: alpha-Thujone; 50 mg/kg; oral; Female; Harlan Sprague Dawley
Rat [24] = experiment: concentration in brain after dosing; settings: 1.5 h; dosed: alpha-Thujone; 50 mg/kg; oral; Male; Harlan Sprague Dawley
Rat [25] = experiment: concentration in brain after dosing; settings: 5 min; dosed: alpha-Thujone; 50 mg/kg; oral; Female; Harlan Sprague Dawley
Rat [26] = experiment: concentration in plasma after dosing; settings: 3 h; dosed: alpha-Thujone; 25 mg/kg; oral; Female; Harlan Sprague Dawley
Rat [27] = experiment: concentration in brain after dosing; settings: 10 min; dosed: alpha-Thujone; 25 mg/kg; oral; Male; Harlan Sprague Dawley
Rat [28] = experiment: concentration in plasma after dosing; settings: 3 h; dosed: alpha-Thujone; 25 mg/kg; oral; Male; Harlan Sprague Dawley; remark: listed apart in the source
Rat [29] = experiment: concentration in brain after dosing; settings: 5 min; dosed: alpha-Thujone; 50 mg/kg; oral; Female; Harlan Sprague Dawley; remark: listed apart in the source
Rat [30] = experiment: concentration in plasma after dosing; settings: 0.25 h; dosed: Primidone; 30 mg/kg; oral; Male; F344
Rat [31] = experiment: concentration in plasma after dosing; settings: 3 h; dosed: Primidone; 80 mg/kg; oral; Male; F344

O=S(=O)([O-])C(F)(F)C(F)(F)C(F)(F)C(F)(F)C(F)(F)C(F)(F)F.[K+] [Perfluorohexane-1-sulphonic acid – potassium salt]
Settings | concentration in brain [ng/g] | concentration in kidney [ng/g] | concentration in liver [ng/g]
Rat [1] | – | 29100 | –
Rat [2] | 1190 | – | –
Rat [3] | – | – | 10900
Rat [4] | – | – | 54100
Rat [5] | – | – | 15500
Rat [6] | – | 15300 | –

c1ccncc1 [Pyridine]
Settings | concentration in plasma [ng/mL]
Rat [7] | 2920
Rat [8] | 2510
Rat [9] | 4870

O=C(O)COc1ccc(Cl)cc1Cl [2,4-Dichlorophenoxyacetic acid]
concentration in plasma [ng/mL]
Settings | 0.25 h | 0.5 h | 1 h | 1.5 h | 2 h | 2.5 h | 5 min | 6 h | 10 min
Hamster [10] | – | – | – | – | – | 200 | 2770 | – | 10300
Hamster [11] | 21800 | 8620 | 1740 | 761 | 1360 | 115 | 25700 | 466 | –

OCC(Cl)(Cl)Cl [trichloroethanol]
concentration in urine [mg/kg], human
Settings | 2.667 h | 6.667 h | 10.67 h | 19.67 h
1348 mg | 158 | 161 | 79.7 | 65.3
1681 mg | 125 | 236 | 136 | 131
3907 mg | 186 | 258 | 154 | 168

dog
Settings | concentration in urine [ng/mL]
24 h | 129000
48 h | 115000
72 h | 155000
96 h | 205000
120 h | 154000

C=CCc1ccc(OC)c(OC)c1 [Methyleugenol]
concentration in plasma [ng/mL]
Settings | 0.5 h | 0.75 h | 5 h | 20 min
Rat [12] | 4010 | 2000 | – | –
Rat [13] | – | – | 7.02 | 53.8

O=C(c1ccccc1)c1ccc(O)cc1O [2,4-Dihydroxybenzophenone]
Settings | concentration in plasma [ng/mL]
Mouse [15] | 1290
Mouse [16] | 1940
Mouse [17] | 190
Mouse [18] | 162
Mouse [21] | 149
Rat [14] | 245
Rat [20] | 713

Rat [19]
Settings | concentration in plasma [ng/mL]
0.25 h | 123
4 h | 77.4

CC(C)[C@]12CC(=O)[C@H](C)[C@H]1C2 [alpha-Thujone]
Settings | concentration in brain [ng/g] | concentration in plasma [ng/mL]
Rat [22] | – | 113
Rat [23] | – | 112
Rat [24] | 1800 | –
Rat [25] | 994 | –
Rat [26] | – | 180
Rat [27] | 731 | –
Rat [28] | – | 131
Rat [29] | 996 | –

CCC1(c2ccccc2)C(=O)NCNC1=O [Primidone]
Settings | concentration in plasma [ng/mL]
Rat [30] | 7800
Rat [31] | 37200
